VIM-2 inhibitor: blocks Pseudomonas aeruginosa VIM-2 metallo-beta-lactamase | 290,000 tested, 0.89% active | inhibition, % at 5.6 µM | purified VIM-2, nitrocefin hydrolysis, epi-absorbance fluorescence;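 active means inhibition above the mean of all tested compounds plus 3 SD, cutoff set per screening run, cut at about 7.5% in these data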;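 further: red hydrolysis product quenches plate fluorescence so inhibitors raise well fluorescence; 0% = enzyme with DMSO and 100% = DMSO without enzyme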
TRPML3 ag: human mucolipin-3 channel agonism; Q8TDD5; HEK293 TRPML3-YFP, Fluo-8 calcium fluorescence; 100% = the carbachol control signal; activation, % at 3 µM; 220,000 tested, 0.29% active; AID 1448;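 active means activation above its plate's cutoff, the mean activation of the plate's test wells plus 3 SD, cut at about 12% in these data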;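 further: 0% = DMSO only wells and 100% = carbachol wells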
Target sequence (Q8TDD5 whole entry, looked up): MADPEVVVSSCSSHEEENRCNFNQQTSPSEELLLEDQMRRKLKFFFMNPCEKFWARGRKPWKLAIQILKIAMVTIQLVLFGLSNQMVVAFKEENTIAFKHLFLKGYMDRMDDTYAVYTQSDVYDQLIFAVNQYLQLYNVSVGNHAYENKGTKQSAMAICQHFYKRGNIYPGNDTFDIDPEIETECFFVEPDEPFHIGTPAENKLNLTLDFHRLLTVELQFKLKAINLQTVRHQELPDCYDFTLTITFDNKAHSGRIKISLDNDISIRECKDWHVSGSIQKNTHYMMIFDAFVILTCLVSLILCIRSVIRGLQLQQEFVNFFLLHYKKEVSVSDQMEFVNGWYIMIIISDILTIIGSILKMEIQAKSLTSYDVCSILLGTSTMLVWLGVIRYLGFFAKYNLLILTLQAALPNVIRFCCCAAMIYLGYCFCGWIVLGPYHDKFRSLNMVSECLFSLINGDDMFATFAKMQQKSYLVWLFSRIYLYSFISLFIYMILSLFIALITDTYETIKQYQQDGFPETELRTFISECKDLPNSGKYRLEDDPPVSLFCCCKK
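Material: TRPML3-YFP stable HEK293 cells | Dosing: One concentration, 3 µM nominal, 0.3% DMSO | Timing: 125 s total fluorescence read per well | Technique: Fluo-8 calcium dye fluorescence, ex 470-495, em 515-575 nm | Measure: Percent activation from peak-to-basal fluorescence ratio, scaled between DMSO and carbachol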
CRFBP-R2 agonist: agonists of human CRF-binding protein/CRF-R2 receptor complex; activation, % at 13.2 µM; HEK293 CRF-R2/CRF-BP, calcium dye fluorescence (FLIPR); percent of saturating CRF peptide response; 350,000 tested, 0.46% active;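 active means activation of at least 50%, plus an integration ratio under a set limit after plate pattern correction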;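 further: plate controls were neutral control wells without compound for no effect and CRF at EC100 for full effect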
IMP-1 inh: blocks Pseudomonas aeruginosa IMP-1 metallo-beta-lactamase; purified IMP-1, nitrocefin hydrolysis, epi-absorbance fluorescence; inhibition, % at 5.6 µM; 290,000 tested, 0.45% active;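 active means inhibition above the mean plus 3 SD of all compounds in the same screening run, cut at about 4.5% in these data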;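 further: 0% = IMP-1 with DMSO and 100% = DMSO wells lacking enzyme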
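System – purified recombinant IMP-1 beta-lactamase · Input – IMP-1 dispensed at 0.2 nM · Timing – 15 min preincubation plus 25 min reaction at 25 °C · Signal – Epi-absorbance fluorescence, 480 nm excitation, 530 nm emission · Measure – percent IMP-1 inhibition derived from blank-referenced optical density · Controls – Enzyme-plus-DMSO low control, enzyme-free DMSO high control · Replication – singlicate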
CRFR2-BP antag: blocks CRF-induced signaling of the CRF-BP/CRF-R2 complex; HEK293 CRF-R2/CRF-BP, CRF-induced calcium fluorescence; inhibition, % at 11.8 µM; 350,000 tested, 0.59% active; AID 588475;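 active means inhibition of the ligand-induced calcium signal above about 50% at the single tested concentration, limit read from the data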
TRPN1 ag: activates the zebrafish TRPN1 channel | HEK293 zebrafish TRPN1-YFP, Fluo-8 calcium fluorescence; 100% = response to 87 µM carbachol | activation, % at 3 µM | 220,000 tested, 0.18% active | AID 1424;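 active means activation above its plate's cutoff, the mean activation of test wells on that plate plus 3 SD, cut at about 19% in these data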;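 further: 0% = DMSO alone and 100% = 87 µM carbachol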
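Material: zebrafish TRPN1-YFP in HEK293 cells; Doses: single test compound dose, 3 µM nominal, 0.3% DMSO; Timing: dye loading 1 h at 37 °C, then 30 min room temperature; Technique: intracellular calcium fluorescence with Fluo-8; Benchmarks: high carbachol 87 µM, low DMSO alone.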
Numbers without * were called inactive; i = inactive; nt = no result given. Rows were chosen to be rich in hits. Some 2.1% of all compounds tested hit in one or more screens of this group.

SMILES	VIM-2 inhibitor	TRPML3 ag	CRFBP-R2 agonist	IMP-1 inh	CRFR2-BP antag	TRPN1 ag
Cc1ccc(CN2CCC3CCC(C3)C2)c(O)c1 (configuration not stated)	nt	nt	-3	nt	15	nt
c1ccc2[nH]c(CCN3CCCCC3)nc2c1	nt	nt	1	nt	3	nt
CCCCCc1nc2c(c(=O)c3ccccc3n2C)c(=O)n1C1CCCCCC1	-6	0	219*	-3	-199	0
O=C1NC(=O)N(c2ccc3c(c2)OCO3)C(=O)/C1=C\c1ccc(N2CCCCC2)o1	0	1	73*	-2	-38	1
N#CC1c2ccccc2-n2nncc2CN1C(=O)CCc1ccccc1 (configuration not stated)	nt	nt	15	nt	-1	nt
Oc1cc(Cl)c(Cl)c(Cl)c1Cl	nt	nt	27	nt	30	nt
NC(Cc1ccccc1)c1nn[nH]n1 (configuration not stated)	nt	nt	-2	nt	-2	nt
CCC1(c2ccccc2)C(=O)N(C)C(=O)N(C)C1=O	-2	0	0	-1	9	0
Cc1c(NS(=O)(=O)c2ccccc2)ccc([N+](=O)[O-])c1Cl	nt	nt	29	nt	54*	nt
CCC1(CC)C(=O)N(Cc2ccccc2)C(=O)N(Cc2ccccc2)C1=O	-3	0	10	-2	87*	-2
CN1CCC(N(C)c2nc(-c3ccc([N+](=O)[O-])cc3)nc3ccccc23)CC1	9.9*	3	2	-2	-34	1
Cc1ccc(N2C(=O)NC(=O)/C(=C\c3cccn3C(C)(C)C)C2=O)cc1	1	1	2	0	-17	1
C[C@H](CO)N1C[C@H](C)[C@@H](CN(C)C(=O)Oc2ccc3ccccc3c2)OCc2cn(nn2)CCCC1=O	nt	nt	0	nt	-8	nt
CN1C(=O)C(=Cc2ccc(N3CCCCCC3)o2)C(=O)N(C)C1=S	0	6	99*	-2	-82	11
C=CCN1CCC2(C)c3cc(O)ccc3CC1C2C (configuration not stated)	nt	nt	63*	nt	-68	nt
O=[N+]([O-])c1ccc(NCc2ccccc2)c2nonc12	23*	216*	493*	30*	i	332*
CC(C)c1ccc(-n2c(O)c(/C=N/NC(=O)c3ccncc3)c(=O)[nH]c2=O)cc1	-4	0	-3	-3	22	0
CCOP(=O)(OCC)c1cc(CC)ccc1O	-3	0	-2	-3	93*	0
CN1/C(=C\C=C2C(=O)NC(=S)NC2=O)C(C)(C)c2ccccc21	0	31*	215*	1	-177	57*
c1ccc(-c2cc(-c3ccccc3)[n+](-c3ccccc3)c(-c3ccccc3)c2)cc1	2	-1	20	1	-13	7
CCOC(=O)c1c(N)n(CCN2CCCCC2)c2nc3ccccc3nc12	7.8*	0	-1	2	-3	0
CN(C)P(=O)(NC(=O)c1cccn1C)N(C)C	-2	1	4	-2	107*	1
C=CCn1c(O)c(/C=C2/C=c3ccccc3=N2)c(=O)[nH]c1=S	1	nt	4	11*	-1	nt
CCN1C(=O)CC(=O)N(CC)C1=S	nt	nt	-1	nt	12	nt
CCCCn1c(N)c(C(=O)NCCN2CCOCC2)c2nc3ccccc3nc21	4	0	-1	-5	-17	2
SMILES	VIM-2 inhibitor	TRPML3 ag	CRFBP-R2 agonist	IMP-1 inh	CRFR2-BP antag	TRPN1 ag
Cc1ccc(C(=O)N2CC2C)cc1 (configuration not stated)	nt	nt	-3	nt	9	nt
S=C(NCCc1ccccc1)N1Cc2ccccc2-n2nncc2C1	nt	nt	-1	nt	-10	nt
CCN(CC)P(=O)(NC(=O)C(Cl)(Cl)Cl)N(CC)CC.[Cl-].[Cl-].[Cl-].[Nd+3]	-1	2	3	22*	-5	1
C=CCn1c(O)c(C=Nc2ccc(N(CC)CC)cc2)c(=O)[nH]c1=O	-5	1	10	5.3*	-41	1
CN(C)c1ccc(N=Cc2c(O)n(CCC3=CCCCC3)c(=O)[nH]c2=O)cc1	1	1	44	-2	-30	0
CC(C)(C)n1cc(C(=O)c2ccccc2OCCCF)cn1	11*	nt	-1	-1	4	nt
CCN(CC)c1ccc(N=Cc2c(O)n(CCC3=CCCCC3)c(=O)[nH]c2=O)cc1	-3	-1	115*	-1	-132	2
C=CCn1c(O)c(C=Nc2ccc(F)cc2)c(=O)[nH]c1=O	-1	nt	-1	-2	-1	nt
CCN(CCNc1ccc([N+](=O)[O-])c2cccnc12)S(=O)(=O)c1ccccc1	-4	0	-1	-3	18	1
Nc1cccc2c1Cc1cc([N+](=O)[O-])ccc1-2	nt	nt	62*	nt	-86	nt
CN1CCN(C(=O)COc2ccc(-c3nc4ccccc4s3)cc2)CC1	7.8*	2	8	0	0	4
O=C1NC(=S)SC1=Cc1ccc(N(CCCl)CCCl)cc1	nt	nt	88*	nt	-100	nt
C[C@H](CO)N1C[C@H](C)[C@H](CN(C)C(=O)Oc2ccccc2)OCc2cnnn2CCCC1=O	nt	nt	-1	nt	-13	nt
CC(C)(C)NC(=S)N1Cc2ccccc2-n2nncc2C1	nt	nt	-1	nt	24	nt
COc1c(O)cc2c(c1OC)-c1ccc(SC)c(=O)cc1C(NC(C)=O)CC2 (configuration not stated)	nt	nt	0	nt	35	nt
CC(C)CC1(CCc2ccccc2)C(=O)NC(=O)NC1=O	nt	nt	1	nt	-13	nt
COc1cc(CC2(CCc3ccncc3)C(=O)NC(=O)NC2=O)cc(OC)c1OC	-1	1	-3	-3	10	0
COc1cc(/C=N/NP(=S)(c2ccccc2)c2ccccc2)ccc1O	-6	0	-1	-3	-17	-2
COC(=O)C1=C(c2ccccc2OCc2ccccc2)C[C@@H]2CC[C@H]1N2C(=O)NCc1cccc(C(F)(F)F)c1	nt	nt	1	nt	5	nt
N#CC1c2ccccc2-n2nncc2CN1Cc1cc(Cl)cc(Cl)c1 (configuration not stated)	nt	nt	-1	nt	-12	nt
CN1CN(c2ccccc2)C2(CCN(CCCSc3ccccc3NC(=O)/C=C/c3ccccc3)CC2)C1=O	nt	nt	95*	nt	-9	nt
Cn1cc(C=C2C(=O)NC(=O)NC2=O)c2ccccc21	4	nt	59*	4	-36	nt
